Assay results published in ChEMBL document CHEMBL2151009, “Structures and mechanisms of antitumor agents: xestoquinones uncouple cellular respiration and disrupt HIF signaling in human breast tumor cells” (J Nat Prod, 2012).
pIC50: −log10 of the molar value. Where a name gives a salt, the structure may show the parent alone. Activity calls are given as the source filed them. The calls are words filed in the database; no cut-off is given here.

Key:
T47D [1] = experiment: Decrease in mitochondrial membrane potential in human T47D cells at 10 uM after 15 to 20 mins by TMRM assay; assay type: functional, cell-based
In short: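 T47D cells preloaded with TMRM, then given compound. Epifluorescence images taken before and 15–20 min after addition. Per-cell fluorescence intensity quantified; solvent control 0.26% DMSO; FCCP as reference. Groups compared by unpaired t test.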

[2] = target: T1, Hypoxia inducible factors; HIF-1-alpha, HIF-2-alpha (Homo sapiens, UniProt Q16665+Q99814); experiment: Inhibition of HIF1-mediated VEGF production in human T47D cells under hypoxic condition at 10 uM after 16 hrs by ELISA; assay type: cell-based
In short: (§1)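 T47D cells exposed 16 h to hypoxia (1% O2) or to 1,10-phenanthroline (10 μM), with compound at 10 μM. Secreted VEGF in conditioned medium measured by ELISA and normalized to cellular protein. Cycloheximide 10 μM as positive control; normoxic medium control included. Mean + SD of one experiment in triplicate.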

T47D [3] = experiment: Cytotoxicity against human T47D cells after 48 hrs by SRB assay; assay type: functional, cell-based
In short: (§2)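 Cells from ATCC treated 48 h with compounds from DMSO stocks (final DMSO under 0.5%). IC50 and 95% CI fitted from one experiment run in triplicate.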

T47D [4] = experiment: Effect on cellular respiration in human T47D cells assessed as increase in oxygen consumption at 10 to 30 uM; assay type: functional
In short: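 Oxygen consumption of intact respiring T47D cells. Compound added in half-log increments; FCCP as reference uncoupler. Rate expressed as % of untreated control. For 10 and 30 μM: mean + SD from three independent experiments. Lower concentrations: n = 2.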

[5] = target: T1, Hypoxia inducible factors; HIF-1-alpha, HIF-2-alpha; experiment: Inhibition of 1,10-phenanthroline-induced HIF1 activation in human T47D cells after 16 hrs by HRE3-TK-luciferase reporter gene assay; assay type: cell-based
In short: (§3)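 T47D reporter assay for HIF-1 activity. Induced by hypoxia (1% O2) or by 1,10-phenanthroline (10 μM). Compounds tested at 0.3–30 μM in half-log steps; cycloheximide 1 μM as positive control. Luciferase signal expressed as % inhibition of the induced control without compound. IC50 and 95% CI from one experiment in triplicate.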

[6] = target: T1, Hypoxia inducible factors; HIF-1-alpha, HIF-2-alpha; experiment: Inhibition of HIF1-mediated VEGF production in human T47D cells under 1,10-phenanthroline-induced hypoxic condition at 10 uM after 16 hrs by ELISA; assay type: cell-based; in short: as §1
MDA-MB-231 [7] = experiment: Cytotoxicity against human MDA-MB-231 cells after 48 hrs by SRB assay; assay type: functional, cell-based; settings: MDA-MB-231, 48 h; in short: as §2
[8] = target: T1, Hypoxia inducible factors; HIF-1-alpha, HIF-2-alpha; experiment: Inhibition of hypoxia-induced HIF1 activation in human T47D cells after 16 hrs by HRE3-TK-luciferase reporter gene assay; assay type: cell-based; in short: as §3
MDA-MB-231 [9] = experiment: Cytotoxicity against human MDA-MB-231 cells assessed as decrease in cell viability at 30 uM after 48 hrs by SRB assay; assay type: functional
T47D [10] = experiment: Cytotoxicity against human T47D cells assessed as decrease in cell viability at 30 uM after 48 hrs by SRB assay; assay type: functional

inhibition [2]	IC50 [5] [µM]	inhibition [6]	IC50 [8] [µM]	SMILES	Activity (T47D [1])	pIC50 (T47D [3])	Activity (T47D [4]) [%]	pIC50 (MDA-MB-231 [7])	Activity (MDA-MB-231 [9]) [%]	Activity (T47D [10]) [%]
inactive	0.2	Active	6.4	C[C@@]12CCCc3coc(c31)C(=O)c1cc3c(cc12)C(=O)C1=NCCS(=O)(=O)C1=C3O [ADOCIAQUINONE A]	inactive	5.59	47	5.20		
	> 30		> 30	C[C@@]12CCCc3coc(c31)C(=O)c1cc3c(O)ccc(OS(=O)(=O)O)c3cc12 [XESTOQUINOL SULFATE]		< 4.52		< 4.52	<5	<5
inactive	7.3	inactive	12.3	C[C@@]12CCCc3coc(c31)C(=O)c1cc3c(cc12)C(=O)C=CC3=O [XESTOQUINONE]	inactive	4.86	47	4.69		

The next lines start with the molecule.

SMILES	inhibition [2]	IC50 [5] [µM]	inhibition [6]	IC50 [8] [µM]	Activity (T47D [1])	pIC50 (T47D [3])	Activity (T47D [4]) [%]	pIC50 (MDA-MB-231 [7])	Activity (MDA-MB-231 [9]) [%]	Activity (T47D [10]) [%]
C[C@@]12CCCc3coc(c31)C(=O)c1cc3c(cc12)C(=O)C=C(CO)C3=O	Active	1.2	Active	1.7	Active	5.44	47	5.19		
C[C@@]12CCCc3coc(c31)C(=O)c1cc3c(cc12)C(=O)C(CO)=CC3=O	Active	1.5	Active	2.3		5.37		5.20		
C[C@@]12CCCc3coc(c31)C(=O)c1cc3c(cc12)C(=O)CCC3=O	inactive	4.2	inactive	10.6		4.80		4.55		
C[C@@]12CCCc3coc(c31)C(=O)c1cc3c(cc12)C(=O)C1=C(NCCS1(=O)=O)C3=O [ADOCIAQUINONE B]	inactive	0.2	Active	4.6		5.54		5.21		
